Measurements taken from ChEMBL document CHEMBL1123593, “2,4-diamino-6,7-dimethoxyquinazolines. 1. 2-[4-(1,4-benzodioxan-2-ylcarbonyl)piperazin-1-yl] derivatives as alpha 1-adrenoceptor antagonists and antihypertensive agents” (J Med Chem, 1987).
Calls of active or inactive are those of the source. The calls are words filed in the database; no cut-off is given here.

How the values were obtained:
Rattus norvegicus [1] = assay: Percent reduction in blood pressure in spontaneously hypertensive rats (SHR) at peroral dose of 5 mg/kg was determined after 6 hr; assay type: functional; settings: route oral
Method in brief: (§1)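 Single oral gavage dose of 5 mg/kg to groups of six spontaneously hypertensive rats, all with starting systolic pressure above 175 mmHg. Rats were warmed at 33 °C for 20–30 min before readings. Systolic pressure was taken by tail cuff with a variable capacitance transducer, predose and at 1, 2, 4 and 6 h. Percent reduction from predose is given. Saline-dosed controls (n = 10) were run.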

Rattus norvegicus [2] = assay: Percent reduction in blood pressure in spontaneously hypertensive rats (SHR) at peroral dose of 5 mg/kg was determined after 1 hr; assay type: functional; settings: route oral; method in brief: as §1
[3] = target: T1, Adrenergic receptor alpha-1 (Rattus norvegicus, UniProt P15823+P23944+P43140); assay: Compound was tested for its binding affinity for alpha-1 adrenergic receptor site by displacement of [3H]prazosin at 0.15 nM concentration
T1 sequence (P15823 whole entry): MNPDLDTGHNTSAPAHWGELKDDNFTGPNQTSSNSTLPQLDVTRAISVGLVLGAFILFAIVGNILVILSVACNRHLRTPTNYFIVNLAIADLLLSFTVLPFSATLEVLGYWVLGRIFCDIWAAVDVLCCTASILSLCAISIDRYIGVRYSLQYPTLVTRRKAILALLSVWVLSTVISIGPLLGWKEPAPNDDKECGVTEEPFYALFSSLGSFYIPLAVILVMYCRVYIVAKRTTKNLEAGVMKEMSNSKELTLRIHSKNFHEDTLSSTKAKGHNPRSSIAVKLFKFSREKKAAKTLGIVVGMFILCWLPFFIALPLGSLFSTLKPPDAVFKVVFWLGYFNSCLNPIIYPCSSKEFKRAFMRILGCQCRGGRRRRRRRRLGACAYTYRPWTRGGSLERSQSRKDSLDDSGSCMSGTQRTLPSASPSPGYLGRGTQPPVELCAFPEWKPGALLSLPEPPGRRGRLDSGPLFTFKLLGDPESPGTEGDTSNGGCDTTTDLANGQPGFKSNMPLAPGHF
T1 sequence (P23944 whole entry): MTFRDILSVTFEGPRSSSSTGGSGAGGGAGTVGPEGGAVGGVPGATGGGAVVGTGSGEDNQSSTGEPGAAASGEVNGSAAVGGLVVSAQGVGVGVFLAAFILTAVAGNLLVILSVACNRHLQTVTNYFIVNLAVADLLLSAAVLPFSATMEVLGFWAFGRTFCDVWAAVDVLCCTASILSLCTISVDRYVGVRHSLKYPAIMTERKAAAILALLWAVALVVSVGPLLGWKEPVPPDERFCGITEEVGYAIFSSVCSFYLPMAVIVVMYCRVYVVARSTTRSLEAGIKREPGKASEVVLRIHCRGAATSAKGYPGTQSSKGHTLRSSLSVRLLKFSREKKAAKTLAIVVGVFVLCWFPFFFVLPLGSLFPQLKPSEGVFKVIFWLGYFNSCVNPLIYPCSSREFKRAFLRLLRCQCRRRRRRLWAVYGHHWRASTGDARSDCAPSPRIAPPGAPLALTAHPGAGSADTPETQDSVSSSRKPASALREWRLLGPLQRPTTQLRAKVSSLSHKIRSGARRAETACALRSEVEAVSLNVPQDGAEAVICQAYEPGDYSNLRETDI
T1 sequence (P43140 whole entry): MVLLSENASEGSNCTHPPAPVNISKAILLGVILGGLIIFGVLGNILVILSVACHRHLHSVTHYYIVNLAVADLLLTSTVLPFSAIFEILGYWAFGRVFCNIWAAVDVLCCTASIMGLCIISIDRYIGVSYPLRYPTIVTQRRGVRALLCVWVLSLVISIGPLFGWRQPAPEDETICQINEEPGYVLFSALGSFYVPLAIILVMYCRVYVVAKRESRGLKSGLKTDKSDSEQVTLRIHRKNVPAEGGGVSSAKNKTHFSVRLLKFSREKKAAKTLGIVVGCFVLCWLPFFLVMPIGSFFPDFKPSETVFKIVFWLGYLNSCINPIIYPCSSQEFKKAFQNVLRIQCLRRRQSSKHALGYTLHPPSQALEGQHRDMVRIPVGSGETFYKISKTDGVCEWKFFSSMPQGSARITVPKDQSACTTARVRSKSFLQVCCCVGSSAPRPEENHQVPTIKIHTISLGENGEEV

[4] = target: T2, Adrenergic receptor alpha-1 (Homo sapiens) (UniProt P35348+P25100+P35368); assay: Antagonist activity against post junctional alpha-1 adrenergic receptor was measured by Kerbs super fused rabbit pulmonary artery preparations labeled with [3H]- norepinephrine.; assay type: functional; settings: Oryctolagus cuniculus; target entry is the homologue from another species
Method in brief: (§2)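 Rabbit pulmonary artery superfused in Krebs after [3H]-noradrenaline labelling, with transmural electrical stimulation (3 Hz, 0.05 h). Postjunctional response was read as contraction on an isometric transducer. Percent antagonism was plotted against compound concentration. EC40-post, the concentration giving 40% reduction of contractile response, was read from the graph. Values are averaged from two experiments, six for some.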

[5] = target: T1, Adrenergic receptor alpha-1; assay: Compound was tested for its binding affinity for alpha-1 adrenergic receptor site by displacement of [3H]prazosin at 0.15 nM concentration; remark: listed apart in the source
[6] = target: T3, Adrenergic receptor alpha-2 (Homo sapiens) (UniProt P08913+P18825+P18089); settings: Oryctolagus cuniculus; Pulmonary artery
[7] = target: T1, Adrenergic receptor alpha-1; assay: Compound was tested for its binding affinity for alpha-1 adrenergic receptor site by displacement of [3H]prazosin at 0.15 nM concentration; remark: listed apart in the source
[8] = target: T2, Adrenergic receptor alpha-1 (Homo sapiens); assay: Antagonist activity against post junctional alpha-1 adrenergic receptor was measured by Kerbs super fused rabbit pulmonary artery preparations labeled with [3H]- norepinephrine; assay type: functional, tissue-based; settings: Oryctolagus cuniculus, target entry is the homologue from another species; method in brief: as §2
[9] = target: T3, Adrenergic receptor alpha-2 (Homo sapiens); assay: Antagonist activity against prejunctional alpha-2 adrenergic receptor was measured by Kerbs super fused rabbit pulmonary artery preparations labeled with [3H]- norepinephrine; NA means no activity.; assay type: functional; settings: Oryctolagus cuniculus; target entry is the homologue from another species
Method in brief: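 [3H]-noradrenaline-labelled rabbit pulmonary artery, Krebs-superfused and stimulated transmurally (3 Hz, 0.05 h). Prejunctional action was read as [3H] overflow by liquid scintillation counting and plotted against compound concentration. EC40-pre, the concentration producing a 40% increase in [3H] overflow, was read from the graph. Values are averaged from two experiments, six for some.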

[10] = target: T2, Adrenergic receptor alpha-1 (Homo sapiens); assay: Antagonist activity against post junctional Alpha-1 adrenergic receptor was measured by Kerbs super fused rabbit pulmonary artery preparations labeled with [3H]- norepinephrine.; assay type: functional, tissue-based; settings: Oryctolagus cuniculus, target entry is the homologue from another species; method in brief: as §2
[11] = target: T1, Adrenergic receptor alpha-1; assay: Compound was tested for its binding affinity for alpha-1 adrenoceptor site by displacement of [3H]-prazosin at 0.15 nM concentration

| Structure (SMILES) | Ki [3] | Reduction (Rattus norvegicus [1]) | Reduction (Rattus norvegicus [2]) | further results |
| --- | --- | --- | --- | --- |
| COc1cc2nc(N3CCN(C(=O)C4COc5ccccc5O4)CC3)nc(N)c2cc1OC (single isomer, unassigned; (+)) [DOXAZOSIN] | 2.6 nM |  |  | Reduction (Rattus norvegicus [1]; 5 mg/kg): 24%; Reduction (Rattus norvegicus [2]; 5 mg/kg): 27% |
| COc1cc2nc(N3CCCN(C(=O)C4COc5ccccc5O4)CC3)nc(N)c2cc1OC (configuration not stated) | 1.6 nM | 12% | 22% |  |
| COc1cc2nc(N3CCN(C(=O)C4COc5ccccc5O4)CC3)nc(N)c2cc1OC (single isomer, unassigned; (+)) |  |  |  | EC40 [4]: 7 nM |
| COc1cc2nc(N3CCN(C(=O)C4COc5cccc(OC)c5O4)CC3)nc(N)c2cc1OC (configuration not stated) |  | 13% | 14% | Ki [5]: 2.4 nM |
| COc1cc2nc(N3CCN(C(=O)C4COc5cc(Cl)ccc5O4)CC3)nc(N)c2cc1OC (configuration not stated) | 12.6 nM | 23% | 27% |  |
| COc1cc2nc(N3CCN(C(=O)c4ccco4)CC3)nc(N)c2cc1OC [PRAZOSIN] |  | 29% | 33% | EC40 [4]: 4.5 nM |
| COc1cc2nc(N3CCN(C(=O)C4COc5ccc(C(C)=O)cc5O4)CC3)nc(N)c2cc1OC (configuration not stated) | 3 nM | 24% | 19% |  |
| COc1cc2nc(N3CCN(C(=O)C4COc5cccc(C)c5O4)CC3)nc(N)c2cc1OC (configuration not stated) | 3.7 nM | 22% | 16% | EC40 [4]: 26 nM; EC40 [6]: inactive |
| COc1cc2nc(N3CCN(C(=O)C4COc5ccccc5O4)C(C)C3)nc(N)c2cc1OC (configuration not stated) | 6.5 nM | 13% | 18% |  |
| COc1cc2nc(N3CCN(C(=O)C4COc5cc(C(C)=O)ccc5O4)CC3)nc(N)c2cc1OC (configuration not stated) | 6.4 nM | 24% | 26% |  |
| COc1cc2nc(N3CCN(C(=O)C4COc5ccccc5O4)CC3)nc(N)c2cc1OC (single isomer, unassigned; (-)) |  |  |  | EC40 [4]: 40 nM |
| COc1cc2nc(N3CCN(C(=O)C4(C)COc5ccccc5O4)CC3)nc(N)c2cc1OC (configuration not stated) |  | 9% | 8% | Ki [7]: 1.5 nM |
| COc1cc2nc(N3CCN(C(=O)C4COc5ccccc5O4)CC3)nc(N)c2cc1OC (stereo in doubt; 1) |  |  |  | EC40 [4]: 50 nM |
| COc1cc2nc(N3CCN(C(=O)C4COc5cc(Cl)c(Cl)cc5O4)CC3)nc(N)c2cc1OC (configuration not stated) | 13.3 nM | 9% | 6% |  |
| COc1cc2nc(N3CCN(C(=O)C4COc5cccc(C(C)C)c5O4)CC3)nc(N)c2cc1OC (configuration not stated) | 6.7 nM | 3% | 6% | EC40 [8]: 130 nM; EC40 [6]: inactive |
| COc1cc2nc(N3CCN(C(=O)C4COc5ccc(S(=O)(=O)N(C)C)cc5O4)CC3)nc(N)c2cc1OC (configuration not stated) | 6.5 nM | 8% | 10% |  |
| COc1cc2nc(N3CCN(C(=O)C4COc5cc(C)c(C)cc5O4)CC3)nc(N)c2cc1OC (configuration not stated) | 7.8 nM | 20% | 14% |  |
| COc1cc2nc(N3CCN(C(=O)C4Oc5ccccc5OC4C)CC3)nc(N)c2cc1OC (trans isomer) [listing 2 of 2 here] |  |  |  | EC40 [4]: 13 nM; EC40 [6]: inactive |
| COc1ccc2c(c1)OCC(C(=O)N1CCN(c3nc(N)c4cc(OC)c(OC)cc4n3)CC1)O2 (configuration not stated) |  | 23% | 34% | EC40 [9]: inactive; EC40 [10]: 10 nM; Ki [11]: 5.6 nM |
| COc1cc2nc(N3CCN(C(=O)C4Oc5ccccc5OC4C)CC3)nc(N)c2cc1OC (cis isomer) [listing 2 of 2 here] |  |  |  | EC40 [4]: 27 nM; EC40 [6]: inactive |
| COc1cc2nc(N3CCN(C(=O)C4CCOc5ccccc5O4)CC3)nc(N)c2cc1OC (configuration not stated) | 3.8 nM | 16% | 21% |  |

Now from value to compound, other results behind:

| Ki [3] | Structure (SMILES) | Reduction (Rattus norvegicus [1]) | Reduction (Rattus norvegicus [2]) | further results |
| --- | --- | --- | --- | --- |
| 2.1 nM | COc1cc2nc(N3CCN(C(=O)C4Oc5ccccc5OC4C)CC3)nc(N)c2cc1OC (trans isomer) [listing 1 of 2 here] |  |  | Reduction (Rattus norvegicus [1]; 5 mg/kg): 21%; Reduction (Rattus norvegicus [2]; 5 mg/kg): 21% |
| 1.1 nM | COc1cc2nc(N3CCN(C(=O)C4COc5ccccc5O4)CC3)nc(N)c2cc1OC (stereo in doubt; 1) [DOXAZOSIN] |  |  | Reduction (Rattus norvegicus [1]; 5 mg/kg): 27%; Reduction (Rattus norvegicus [2]; 5 mg/kg): 23% |
| 0.7 nM | COc1cc2nc(N3CCN(C(=O)C4Oc5ccccc5OC4C)CC3)nc(N)c2cc1OC (cis isomer) [listing 1 of 2 here] |  |  | Reduction (Rattus norvegicus [1]; 5 mg/kg): 25%; Reduction (Rattus norvegicus [2]; 5 mg/kg): 23% |
| 2.2 nM | COc1cc2nc(N3CCN(C(=O)C4COc5ccccc5O4)CC3)nc(N)c2cc1OC (single isomer, unassigned; (-)) [DOXAZOSIN] |  |  | Reduction (Rattus norvegicus [2]; 5 mg/kg): 12% |
